Laboratory results as given in ChEMBL document CHEMBL1129428 (J Med Chem, 1996).

Tests used:
[1] = test system: Rattus norvegicus; test: Compound was tested for anticonvulsant activity after Oral Administration into Rats by using MES screen test after 2h,dose 50 mg/kg; number of rats out of four which were protected; assay type: functional
Outline: (§1)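 Rats received the compound orally. […] Rats were tested in the MES screen at 0.25, 0.5, 1, 2 and 4 h. Each value is the number of rats protected out of 4. The test followed NINDS procedures.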

[2] = test system: Rattus norvegicus; test: Compound was tested for anticonvulsant activity after Oral Administration into Rats by using MES screen test after 0.25h,dose 50 mg/kg; number of rats out of four which were protected; assay type: functional; outline: as §1
[3] = test system: Mus musculus; test: Compound was tested for anticonvulsant activity after intraperitoneal injection into mice by using scPTZ screen test after 1 hr; assay type: functional; settings: ip
Outline: (§2)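 Quantitative intraperitoneal mouse testing in the MES, scPTZ or rotorod neurotoxicity screens at the peak time given for each compound (0.25–2 h). ED50 or TD50 reported in mg/kg with 95% CI and slope (SE).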

[4] = test system: Rattus norvegicus; test: Compound was tested for anticonvulsant activity after Oral Administration into Rats by using MES screen test after 1h,dose 50 mg/kg; number of rats out of four which were protected; assay type: functional; outline: as §1
[5] = Compound was tested for toxicity after intraperitoneal injection into mice by using neurotoxicity screen test after 1 hr; assay type: organism-based; settings: mouse, in vivo, ip; outline: as §2
[6] = test system: Rattus norvegicus; test: Compound was tested for anticonvulsant activity after Oral Administration into Rats by using MES screen test after 0.5h,dose 50 mg/kg; number of rats out of four which were protected; assay type: functional; outline: as §1
[7] = test system: Mus musculus; test: Anticonvulsant activity after intraperitoneal injection into mice by using MES screen test after 0.5 hr; assay type: functional
[8] = test system: Mus musculus; test: Anticonvulsant activity after intraperitoneal injection into mice measured in a maximal electroshock scree (MES) screen; assay type: functional
[9] = test system: Mus musculus; test: Compound was tested for anticonvulsant activity after intraperitoneal injection into mice by using MES screen test after 1 hr; assay type: functional; settings: ip; outline: as §2
[10] = Compound was tested for toxicity after oral administration in rat by using neurotoxicity screen test after 0.25-24 hr; assay type: organism-based; settings: in vivo
Outline: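 Rat neurotoxicity after oral dosing, observed at 0.25, 0.5, 1, 2, 4, 6, 8 and 24 h (8 h omitted for one compound).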

[11] = test system: Rattus norvegicus; test: Compound was tested for anticonvulsant activity after Oral Administration into Rats by using MES screen test after 4h,dose 50 mg/kg; number of rats out of four which were protected; assay type: functional; outline: as §1
[12] = Partition coefficient (logP); assay type: physicochemical; settings: octanol/water
Outline: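 Partition between 1-octanol and buffer at pH 7.4, with solutions prepared in 1-octanol before buffer is added. Quantified by UV, using λmax and ε values measured in 1-octanol.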

[13] = test system: Rattus norvegicus; test: Compound was tested for anticonvulsant activity after Oral Administration into Rats by using MES screen test after 0.5h,dose 12.5 mg/kg; No activity was demonstarted; assay type: functional, organism-based; set-up: dose 12.5 mg/kg; outline: as §1
[14] = test system: Rattus norvegicus; test: Compound was tested for anticonvulsant activity after Oral Administration into Rats by using MES screen test after 4h,dose 12.5 mg/kg; number of rats out of four which were protected; assay type: functional; outline: as §1
[15] = test system: Rattus norvegicus; test: Compound was tested for anticonvulsant activity after Oral Administration into Rats by using MES screen test after 1h,dose 12.5 mg/kg; No activity was demonstarted; assay type: functional, organism-based; set-up: dose 12.5 mg/kg; outline: as §1
[16] = test system: Mus musculus; test: Compound was tested for toxicity after intraperitoneal injection into mice by using toxicity screen test after 4 hr; assay type: organism-based; settings: in vivo, ip
Outline: (§3)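 Mice injected intraperitoneally at 30, 100 and 300 mg/kg and examined 0.5 and 4 h afterwards. Each entry is the minimum dose giving activity (MES protection, scPTZ protection, or rotorod failure for neurotoxicity) in half or more of the mice. Activity is called absent if nothing occurs at 300 mg/kg.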

[17] = test system: Rattus norvegicus; test: Compound was tested for anticonvulsant activity after Oral Administration into Rats by using MES screen test after 2h,dose 12.5 mg/kg; number of rats out of four which were protected; assay type: functional; outline: as §1
[18] = test system: Mus musculus; test: Anticonvulsant activity after intraperitoneal injection into mice by using scPTZ screen test after 4 hr; assay type: functional
[19] = test system: Rattus norvegicus; test: Compound was tested for anticonvulsant activity after Oral Administration into Rats by using MES screen test after 0.25h,dose 12.5 mg/kg; No activity was demonstarted; assay type: functional, organism-based; set-up: dose 12.5 mg/kg; outline: as §1
[20] = test system: Rattus norvegicus; test: Compound was tested for anticonvulsant activity after Oral Administration into Rats by using MES screen test after 1h,dose 12.5 mg/kg; number of rats out of four which were protected; assay type: functional; outline: as §1
[21] = test system: Rattus norvegicus; test: Compound was tested for anticonvulsant activity after Oral Administration into Rats by using MES screen test after 2h,dose 12.5 mg/kg; No activity was demonstarted; assay type: functional, organism-based; set-up: dose 12.5 mg/kg; outline: as §1
[22] = test system: Rattus norvegicus; test: Compound was tested for anticonvulsant activity after Oral Administration into Rats by using MES screen test after 0.25h,dose 12.5 mg/kg; number of rats out of four which were protected; assay type: functional; outline: as §1
[23] = test system: Mus musculus; test: Toxicity after intraperitoneal injection into mice by using toxicity screen test after 0.5 hr; assay type: organism-based; settings: in vivo, ip; outline: as §3
[24] = test system: Rattus norvegicus; test: Compound was tested for anticonvulsant activity after Oral Administration into Rats by using MES screen test after 0.25h,dose 50 mg/kg; No activity was demonstarted; assay type: functional, organism-based; set-up: dose 50 mg/kg; outline: as §1
[25] = test system: Rattus norvegicus; test: Compound was tested for anticonvulsant activity after Oral Administration into Rats by using MES screen test after 0.5h,dose 30 mg/kg; number of rats out of four which were protected; assay type: functional; outline: as §1
[26] = test system: Rattus norvegicus; test: Compound was tested for anticonvulsant activity after Oral Administration into Rats by using MES screen test after 2h,dose 30 mg/kg; number of rats out of four which were protected; assay type: functional; outline: as §1
[27] = test system: Rattus norvegicus; test: Compound was tested for anticonvulsant activity after Oral Administration into Rats by using MES screen test after 1h,dose 30 mg/kg; number of rats out of four which were protected; assay type: functional; outline: as §1
[28] = test system: Rattus norvegicus; test: Compound was tested for anticonvulsant activity after Oral Administration into Rats by using MES screen test after 4h,dose 30 mg/kg; number of rats out of four which were protected; assay type: functional; outline: as §1
[29] = test system: Mus musculus; test: Anticonvulsant activity after intraperitoneal injection into mice by using scPTZ screen after 0.5 hr; assay type: functional
[30] = test system: Rattus norvegicus; test: Compound was tested for anticonvulsant activity after Oral Administration into Rats by using MES screen test after 0.25h,dose 30 mg/kg; number of rats out of four which were protected; assay type: functional; outline: as §1
[31] = test system: Rattus norvegicus; test: Compound was tested for anticonvulsant activity after Oral Administration into Rats by using MES screen test after 4h,dose 12.5 mg/kg; No activity was demonstarted; assay type: functional, organism-based; set-up: dose 12.5 mg/kg; outline: as §1

Structure (SMILES)	Activity [1]	Activity [4]	Activity [6]	Dose [7]	Dose [8]	Activity [11]	Activity [13]	Activity [14]	Activity [15]	Dose [16]	Activity [17]	Dose [18]	Activity [19]	Dose [23]	Dose [29]	also measured
NC(=O)N/N=C/c1ccc(Oc2ccc(F)cc2)cc1	4	4	4	30 mg/kg	100 mg/kg	4	–	–	–	–	–	–	–	–	–	Activity [2]: 2; ED50 [3]: > 54 mg/kg; TD50 at 1 h [5]: 108 mg/kg; ED50 [9]: 12.9 mg/kg; TD50 [10]: > 500 mg/kg; logP [12]: 1.91
NC(=O)N/N=C\c1ccc(Oc2ccc(-c3ccccc3)cc2)cc1	–	–	–	–	300 mg/kg	–	No activity	1	No activity	300 mg/kg	3	300 mg/kg	No activity	–	–	–
NC(=O)N/N=C\c1ccc(OC(=O)c2ccc(Cl)cc2)cc1	–	–	–	–	300 mg/kg	–	No activity	2	–	–	–	–	–	–	–	Activity [20]: 1; Activity [21]: No activity; Activity [22]: 1
NC(=O)N/N=C\c1ccc(Oc2ccncc2)cc1	–	–	–	–	300 mg/kg	–	No activity	2	No activity	–	–	–	No activity	–	–	Activity [21]: No activity
NC(=O)N/N=C/c1ccc(Oc2ccc(F)cc2Cl)cc1	4	4	4	30 mg/kg	30 mg/kg	4	–	–	–	300 mg/kg	–	–	–	100 mg/kg	–	Activity [2]: 4; ED50 [3]: > 68 mg/kg; TD50 at 1 h [5]: 62.5 mg/kg; ED50 [9]: 13.1 mg/kg
NC(=O)N/N=C/c1ccc(Oc2ccccc2)cc1	4	4	3	100 mg/kg	300 mg/kg	4	–	–	–	–	–	–	–	–	–	Activity [24]: No activity; logP [12]: 2.66
Cc1cccc(C)c1Oc1ccc(/C=N/NC(N)=O)cc1	–	–	–	30 mg/kg	100 mg/kg	–	–	–	–	300 mg/kg	–	100 mg/kg	–	300 mg/kg	30 mg/kg	Activity [25]: 4; Activity [26]: 4; Activity [27]: 4; Activity [28]: 4; Activity [30]: 1
N=C(N)N/N=C/c1ccc(Oc2ccc(F)cc2)cc1	–	–	–	300 mg/kg	30 mg/kg	–	No activity	2	No activity	100 mg/kg	1	–	No activity	100 mg/kg	30 mg/kg	–
N=C(N)N/N=C/c1ccc(Sc2ccc(F)cc2)cc1	–	–	–	300 mg/kg	–	–	No activity	–	No activity	100 mg/kg	1	30 mg/kg	No activity	100 mg/kg	30 mg/kg	Activity [31]: No activity
